By IC50 is commonly meant the point on the concentration scale where inhibition reaches its midpoint.

The experiment deals with T1, P-selectin (Homo sapiens, UniProt P16109).
T1 sequence (P16109 whole entry): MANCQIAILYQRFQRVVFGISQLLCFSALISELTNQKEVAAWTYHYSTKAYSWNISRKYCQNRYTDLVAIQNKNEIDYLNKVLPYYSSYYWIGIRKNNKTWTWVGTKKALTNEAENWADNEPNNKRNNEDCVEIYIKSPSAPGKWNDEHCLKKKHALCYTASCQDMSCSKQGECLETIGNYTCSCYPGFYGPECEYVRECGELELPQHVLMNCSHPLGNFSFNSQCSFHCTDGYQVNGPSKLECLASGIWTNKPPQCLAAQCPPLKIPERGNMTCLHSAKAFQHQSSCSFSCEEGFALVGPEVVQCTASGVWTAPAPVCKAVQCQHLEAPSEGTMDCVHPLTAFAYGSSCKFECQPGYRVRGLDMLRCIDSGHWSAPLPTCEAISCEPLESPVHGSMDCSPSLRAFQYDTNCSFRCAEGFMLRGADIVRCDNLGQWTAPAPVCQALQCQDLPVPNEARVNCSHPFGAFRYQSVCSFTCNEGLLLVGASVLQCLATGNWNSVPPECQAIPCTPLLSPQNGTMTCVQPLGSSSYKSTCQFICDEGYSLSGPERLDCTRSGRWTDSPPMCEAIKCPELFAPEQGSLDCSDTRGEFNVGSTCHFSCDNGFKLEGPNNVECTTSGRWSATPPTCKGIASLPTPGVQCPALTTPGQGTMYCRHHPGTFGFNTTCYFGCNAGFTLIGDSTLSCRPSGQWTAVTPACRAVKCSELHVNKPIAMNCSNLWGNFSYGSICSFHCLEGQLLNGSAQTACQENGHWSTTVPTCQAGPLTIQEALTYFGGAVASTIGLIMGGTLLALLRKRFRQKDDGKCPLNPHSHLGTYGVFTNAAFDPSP
Kind of experiment: In vitro inhibitory concentration against Selectin P in a cell-free binding assay. The essentials:
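Soluble P-selectin receptor globulin (lectin, EGF and two complement repeat domains fused to an Ig tail), premixed with HRP-conjugated goat anti-human IgG. The complex was incubated on sulfatide-coated ELISA plates with or without test compound, 0.5% DMSO final. Read-out was TMB colour at 450 nm. Eight 2-fold dilutions were tested, mean of duplicates, and IC50 was interpolated from the linear part of the log dose-response curve.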
For `CCCCCCCCCCCCC/C=C/[C@@H](O)[C@H](CO[C@@H]1O[C@@H](CO)[C@@H](O)[C@H](OS(=O)(=O)O)[C@@H]1OS(=O)(=O)O)NC(=O)CCCCCCCCCCCCCCC`, the concentration for half-maximal inhibition (IC50) turned out to be 100 nM.

On to `CCCCCCCCCCCCC/C=C/[C@@H](OC(=O)c1ccccc1)[C@H](CO[C@@H]1O[C@@H](COS(=O)(=O)O)[C@@H](OC(C)=O)[C@H](OS(=O)(=O)O)[C@@H]1OC(=O)c1ccccc1)NC(=O)CCCCCCCCCCCCCCC`, for which the IC50 amounted to 1300 nM.

Consider `CCCCCCCCCCCCC/C=C/[C@@H](OC(=O)c1ccccc1)[C@H](CO[C@@H]1O[C@@H](COS(=O)(=O)O)[C@@H](O)[C@H](O)[C@@H]1OS(=O)(=O)O)NC(=O)CCCCCCCCCCCCCCC`, for which the IC50 came out at 900 nM.

`CCCCCCCCCCCCC/C=C/[C@@H](O)[C@H](CO[C@@H]1O[C@@H](COS(=O)(=O)O)[C@@H](O)[C@H](O)[C@@H]1O)NC(=O)CCCCCCCCCCCCCCC` returned an IC50 of 12000 nM.

Regarding `CCCCCCCCCCCCC/C=C/[C@@H](O)[C@H](CO[C@@H]1O[C@@H](COS(=O)(=O)O)[C@@H](O)[C@H](OS(=O)(=O)O)[C@@H]1O)NC(=O)CCCCCCCCCCCCCCC`, the IC50 was determined as 2400 nM.

`CCCCCCCCCCCCC/C=C/[C@@H](O)[C@H](CO[C@@H]1O[C@@H](COS(=O)(=O)O)[C@@H](O)[C@H](O)[C@@H]1OS(=O)(=O)O)NC(=O)CCCCCCCCCCCCCCC` displayed a half-maximal inhibitory concentration (IC50) of 1200 nM.

In turn, `CCCCCCCCCCCCC/C=C/[C@@H](OC(=O)c1ccccc1)[C@H](CO[C@@H]1O[C@@H](CO)[C@@H](O)[C@H](OS(=O)(=O)O)[C@@H]1OS(=O)(=O)O)NC(=O)CCCCCCCCCCCCCCC` gave an IC50 of 100 nM.

In the case of `CCCCCCCCCCCCC/C=C/[C@@H](O)[C@H](CO[C@@H]1O[C@@H](CO)[C@@H](O)[C@H](OS(=O)(=O)O)[C@@H]1O)NC(=O)CCCCCCCCCCCCCCC`, the IC50 came to 600 nM.

The compound `CCCCCCCCCCCCC/C=C/[C@@H](O)[C@H](CO[C@@H]1O[C@@H](CO)[C@@H](OS(=O)(=O)O)[C@H](O)[C@@H]1O)NC(=O)CCCCCCCCCCCCCCC` displayed an IC50 of 12500 nM.

The compound `CCCCCCCCCCCCC/C=C/[C@@H](O)[C@H](CO[C@@H]1O[C@@H](COS(=O)(=O)O)[C@@H](OS(=O)(=O)O)[C@H](O)[C@@H]1O)NC(=O)CCCCCCCCCCCCCCC` returned an IC50 of 1700 nM.

`CCCCCCCCCCCCC/C=C/[C@@H](O)[C@H](CO[C@@H]1O[C@@H](CO)[C@@H](O)[C@H](O)[C@@H]1OS(=O)(=O)O)NC(=O)CCCCCCCCCCCCCCC` showed a concentration for half-maximal inhibition (IC50) of 2500 nM.

Consider `CCCCCCCCCCCCC/C=C\C(O)C(CO)NC(=O)O[C@@H]1O[C@H](CO)[C@H](O)[C@H](O)[C@H]1O` (some centres not stated) [GALACTOCEREBROSIDE], for which the IC50 was more than 50000 nM.
